Measurements collected from several papers.
Each line is one published result; the experiments were not run side by side.
Target: Aurora kinase B (AURKB, Homo sapiens, UniProt Q96GD4)

Cn1cncc1[C@](O)(COc1ccc(C#N)cc1-c1ccc(OC(F)(F)F)cc1)c1ccc(C#N)cc1
remaining binding (cell-free assay, competition with immobilised ligand; 1 µM): 100%

Nc1ncc(-c2nc(N3CCOCC3)nc(N3CCOCC3)n2)c(C(F)F)n1
remaining binding (binding, competition with immobilised ligand; 10 µM): 91%

COc1ncccc1-c1cnn2ccc(N3CCN(C(=O)OC(C)C)CC3)nc12
remaining binding (binding, competition with immobilised ligand; 1 µM): 58%

Cn1cc(-c2cccc(N3CCc4c(sc5c4CC(C)(C)C5)C3=O)c2CO)cc(Nc2ccncn2)c1=O
inhibition (enzyme activity, inhibitor; 1 µM): 6%

C#Cc1n[nH]c2c(-c3cn([C@@H](C)c4ccccn4)c(=O)[nH]c3=O)cc(F)cc12
inhibition (enzyme activity, inhibitor; 0.1 µM): 4.9%

CC(C)(C)c1cc(C=C(C#N)C#N)cc(Br)c1O
remaining activity (enzyme activity, inhibitor; 0.5 µM): 97.1%

N#CC1(c2ccccn2)CCN(Cc2cc(C(=O)O)c(=O)n3ccccc23)CC1
remaining binding (cell-free assay, competition with immobilised ligand; 1 µM): 76%

C#Cc1n[nH]c2c(-c3cn([C@@H](C)c4ccccc4)c(=O)[nH]c3=O)cc(F)cc12
inhibition (enzyme activity, inhibitor; 0.1 µM): 0.1%

O=c1[nH]c2ccccc2n1C1CCN(Cc2ccc(-c3[nH]c4cc5ncnc5cc4nc3-c3ccccc3)cc2)CC1
remaining activity (enzyme activity; 0.5 µM): 98.7%
